Results as given in ChEMBL document CHEMBL1149652, “Synthesis and structure-activity relationship study of cytotoxic germanicane- and lupane-type 3beta-O-monodesmosidic saponins starting from betulin” (Bioorg Med Chem, 2007).

How the values were obtained:
[1] = test system: A549; assay: Cytotoxicity against human A549 cells assessed as cell viability after 48 hrs; type: functional, cell-based; conditions: A549, 48 h
Outline: (§1)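 Cells from ATCC grown in MEM with Earle's salts, L-glutamine, 10% FBS, vitamins, essential amino acids, sodium pyruvate, penicillin/streptomycin, 37 °C, 5% CO2. Exponentially growing cells seeded at 5 × 10^3 per well, adhered 16 h, then exposed 48 h to increasing concentrations from DMSO stocks (final DMSO 0.5% v/v). Resazurin fluorescence read (ex 530/em 590 nm), blank-subtracted, expressed as survival versus control wells. IC50 given as mean ± standard deviation, three experiments in triplicate.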

[2] = test system: DLD-1; assay: Cytotoxicity against human DLD1 cells assessed as cell viability after 48 hrs; type: functional, cell-based; conditions: DLD-1, 48 h; outline: as §1
[3] = Cytotoxicity against human WS1 cells assessed as cell viability after 48 hrs; type: cell-based; conditions: WS1, 48 h; outline: as §1

Compound	IC50 [1]	IC50 [2]	IC50 [3]
C=C(C)[C@@H]1CC[C@]2(CO)CC[C@]3(C)[C@H](CC[C@@H]4[C@@]5(C)CC[C@H](O[C@H]6O[C@H](CO)[C@@H](O)[C@H](O)[C@@H]6O)C(C)(C)[C@@H]5CC[C@]43C)[C@@H]12	7.3 µM	10.1 µM	5.1 µM
C=C(C)[C@@H]1CC[C@]2(C(=O)O)CC[C@]3(C)[C@H](CC[C@@H]4[C@@]5(C)CC[C@H](O[C@@H]6O[C@H](CO)[C@@H](O)[C@H](O)[C@H]6O)C(C)(C)[C@@H]5CC[C@]43C)[C@@H]12	> 75 µM	–	–
C=C(C)[C@@H]1CC[C@]2(C(=O)O)CC[C@]3(C)[C@H](CC[C@@H]4[C@@]5(C)CC[C@H](O[C@H]6O[C@H](CO)[C@@H](O)[C@H](O)[C@@H]6O)C(C)(C)[C@@H]5CC[C@]43C)[C@@H]12	34 µM	15 µM	13 µM
CC1(C)CC[C@]23CC[C@]4(C)[C@H](CC[C@@H]5[C@@]6(C)CC[C@H](O[C@H]7OC[C@H](O)[C@H](O)[C@H]7O)C(C)(C)[C@@H]6CC[C@]54C)[C@H]2[C@@H]1OC3	> 75 µM	> 75 µM	> 75 µM
CC1(C)CC[C@]23CC[C@]4(C)[C@H](CC[C@@H]5[C@@]6(C)CC[C@H](O[C@@H]7OC[C@@H](O)[C@H](O)[C@H]7O)C(C)(C)[C@@H]6CC[C@]54C)[C@H]2[C@@H]1OC3	> 75 µM	> 75 µM	> 75 µM
CC1(C)CC[C@]23CC[C@]4(C)[C@H](CC[C@@H]5[C@@]6(C)CC[C@H](O[C@@H]7O[C@H](CO)[C@H](O)[C@H](O)[C@H]7O)C(C)(C)[C@@H]6CC[C@]54C)[C@H]2[C@@H]1OC3=O	> 75 µM	> 75 µM	> 75 µM
CC1(C)CC[C@]23CC[C@]4(C)[C@H](CC[C@@H]5[C@@]6(C)CC[C@H](O[C@@H]7OC[C@@H](O)[C@H](O)[C@H]7O)C(C)(C)[C@@H]6CC[C@]54C)[C@H]2[C@@H]1OC3=O	> 75 µM	> 75 µM	> 75 µM
CC1(C)CC[C@]23CC[C@]4(C)[C@H](CC[C@@H]5[C@@]6(C)CC[C@H](O[C@@H]7O[C@H](CO)[C@H](O)[C@H](O)[C@H]7O)C(C)(C)[C@@H]6CC[C@]54C)[C@H]2[C@@H]1OC3	30 µM	40 µM	30 µM
CC1(C)CC[C@]23CC[C@]4(C)[C@H](CC[C@@H]5[C@@]6(C)CC[C@H](O[C@H]7O[C@H](CO)[C@@H](O)[C@H](O)[C@@H]7O)C(C)(C)[C@@H]6CC[C@]54C)[C@H]2[C@@H]1OC3=O	> 75 µM	> 75 µM	> 75 µM
C=C(C)[C@@H]1CC[C@]2(C(=O)O)CC[C@]3(C)[C@H](CC[C@@H]4[C@@]5(C)CC[C@H](OC(C)=O)C(C)(C)[C@@H]5CC[C@]43C)[C@@H]12	18 µM	20 µM	57 µM
C=C(C)[C@@H]1CC[C@]2(C(=O)O)CC[C@]3(C)[C@H](CC[C@@H]4[C@@]5(C)CC[C@H](O[C@@H]6O[C@H](CO)[C@H](O)[C@H](O)[C@H]6O)C(C)(C)[C@@H]5CC[C@]43C)[C@@H]12	> 75 µM	> 75 µM	> 75 µM
C=C(C)[C@@H]1CC[C@]2(C(=O)O)CC[C@]3(C)[C@H](CC[C@@H]4[C@@]5(C)CC[C@H](O[C@@H]6OC[C@@H](O)[C@H](O)[C@H]6O)C(C)(C)[C@@H]5CC[C@]43C)[C@@H]12	15 µM	18 µM	20 µM
CC1(C)CC[C@]23CC[C@]4(C)[C@H](CC[C@@H]5[C@@]6(C)CC[C@H](O[C@@H]7O[C@H](CO)[C@@H](O)[C@H](O)[C@H]7O)C(C)(C)[C@@H]6CC[C@]54C)[C@H]2[C@@H]1OC3=O	> 75 µM	> 75 µM	> 75 µM
C[C@@H]1O[C@H](O[C@H]2CC[C@]3(C)[C@H]4CC[C@@H]5[C@H]6[C@@H]7OC(=O)[C@@]6(CCC7(C)C)CC[C@@]5(C)[C@]4(C)CC[C@H]3C2(C)C)[C@@H](O)[C@@H](O)[C@@H]1O	> 75 µM	> 75 µM	> 75 µM
C=C(C)[C@@H]1CC[C@]2(CO)CC[C@]3(C)[C@H](CC[C@@H]4[C@@]5(C)CC[C@H](O[C@@H]6O[C@H](CO)[C@@H](O)[C@H](O)[C@H]6O)C(C)(C)[C@@H]5CC[C@]43C)[C@@H]12	> 75 µM	> 75 µM	> 75 µM
C=C(C)[C@@H]1CC[C@]2(CO)CC[C@]3(C)[C@H](CC[C@@H]4[C@@]5(C)CC[C@H](O[C@@H]6O[C@H](CO)[C@H](O)[C@H](O)[C@H]6O)C(C)(C)[C@@H]5CC[C@]43C)[C@@H]12	> 75 µM	> 75 µM	> 75 µM
C=C(C)[C@@H]1CC[C@]2(CO)CC[C@]3(C)[C@H](CC[C@@H]4[C@@]5(C)CC[C@H](O[C@@H]6OC[C@@H](O)[C@H](O)[C@H]6O)C(C)(C)[C@@H]5CC[C@]43C)[C@@H]12	> 75 µM	> 75 µM	> 75 µM
CC1(C)CC[C@]23CC[C@]4(C)[C@H](CC[C@@H]5[C@@]6(C)CC[C@H](O[C@@H]7O[C@H](CO)[C@@H](O)[C@H](O)[C@H]7O)C(C)(C)[C@@H]6CC[C@]54C)[C@H]2[C@@H]1OC3	31 µM	40 µM	40 µM
C[C@@H]1O[C@H](O[C@H]2CC[C@]3(C)[C@H]4CC[C@@H]5[C@H]6[C@@H]7OC[C@@]6(CCC7(C)C)CC[C@@]5(C)[C@]4(C)CC[C@H]3C2(C)C)[C@@H](O)[C@@H](O)[C@@H]1O	> 75 µM	> 75 µM	> 75 µM
CC1(C)CC[C@]23CC[C@]4(C)[C@H](CC[C@@H]5[C@@]6(C)CC[C@H](O[C@H]7OC[C@H](O)[C@H](O)[C@H]7O)C(C)(C)[C@@H]6CC[C@]54C)[C@H]2[C@@H]1OC3=O	> 75 µM	> 75 µM	> 75 µM
CC1(C)CC[C@]23CC[C@]4(C)[C@H](CC[C@@H]5[C@@]6(C)CC[C@H](O[C@H]7O[C@H](CO)[C@@H](O)[C@H](O)[C@@H]7O)C(C)(C)[C@@H]6CC[C@]54C)[C@H]2[C@@H]1OC3	> 75 µM	> 75 µM	> 75 µM
CC1(C)CC[C@]23CC[C@]4(C)[C@H](CC[C@@H]5[C@@]6(C)CC[C@H](O)C(C)(C)[C@@H]6CC[C@]54C)[C@H]2[C@H]1OC3=O	> 75 µM	> 75 µM	> 75 µM
CC1(C)CC[C@]23CC[C@]4(C)[C@H](CC[C@@H]5[C@@]6(C)CC[C@H](O)C(C)(C)[C@@H]6CC[C@]54C)[C@H]2[C@H]1OC3 [ALLOBETULIN]	> 75 µM	> 75 µM	> 75 µM
